The values below come from ChEMBL document CHEMBL2384906, “Biological activity, design, synthesis and structure activity relationship of some novel derivatives of curcumin containing sulfonamides” (Eur J Med Chem, 2013).

This assay concerns Mus musculus. Description: Antiinflammatory activity in mouse assessed as inhibition of carrageenan-induced increase in paw volume at 100 mg/kg, ip administered 1 hr prior to carrageenan challenge measured after 3 hrs relative to control. The conditions noted are these: route intraperitoneal. The assay is classed as functional. In outline: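 Mice were fasted 2 h and placed in groups of five. Controls received saline i.p. Phenylbutazone was given at 100 mg/kg i.p., curcumin at 200 mg/kg i.p., and derivatives at 200 mg/kg. After 1 h, 0.1 mL of 1% carrageenan in saline was injected subplantar into the right hind paw. Paw volume was followed by plethysmometer for 3 h, and % inhibition was calculated as (Vc − Vt)/Vc × 100.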
In general terms: In the carrageenan paw model, swelling and tenderness develop within hours.

In the case of `CCCCC1C(=O)N(c2ccccc2)N(c2ccccc2)C1=O` [PHENYLBUTAZONE], the inhibition in vivo – broadly, the relative decrease from the control value, in per cent – at 100 mg/kg came to 70.9%.
